Here are results for seven compounds from ChEMBL document CHEMBL5661969, “Preclinical evaluation of a potent novel DNA-dependent protein kinase inhibitor NU7441” (Cancer Res, 2006).

Series [1] concerns the target T1, DNA-dependent protein kinase catalytic subunit (Homo sapiens, UniProt P78527). Put plainly: Inhibition of DNA-PK in human SW480 cells assessed potentiation of ionizing radiation-induced cytotoxicity by measuring ratio of cytotoxic agent required to kill 90% of the cells in the absence and presence of compound. Type of series: cell-based.
For series [2], the target named is T1, DNA-dependent protein kinase catalytic subunit. Put plainly: Inhibition of DNA-PK in human HCT-116 cells assessed as potentiation of ionizing radiation-induced cytotoxicity relative to radiation alone. Type of series: cell-based.
Series [3] has the same target. As to the kind of experiment: Inhibition of DNA-PK in human HCT-116 cells assessed as potentiation of etoposide-induced cytotoxicity relative to etoposide alone. Type of series: cell-based.
A short description of series [4]: Inhibition of ATM in Chinese hamster DNA-PK proficient V3-YAC cells assessed as potentiation of ionizing radiation-induced cytotoxicity by measuring fold change in radiation LD90 at 10 umol/L preincubated for 1 hr followed by gamma-irradiation and measured after 16 hrs by crystal violet staining based assay relative to radiation alone. More on the design: species or system Cricetulus griseus. Particulars: dose 10 µmol/L; time 17 hrs; condition cancer.

Series [5] is described as follows: Inhibition of ATM in Chinese hamster DNA-PK proficient V3-YAC cells assessed as potentiation of etoposide-induced cytotoxicity by measuring fold change in etoposide LD90 at 10 umol/L measured after 16 hrs by crystal violet staining based assay relative to etoposide alone. More on the design: species or system Cricetulus griseus. Particulars: dose 10 µmol/L, condition cancer.

Series [6] can be described thus: Cytotoxicity against Chinese hamster DNA-PK deficient V3 cells assessed as increase in etoposide-induced cytotoxicity by measuring fold change in etoposide LD90 at 10 umol/L measured after 16 hrs by crystal violet staining based assay relative to etoposide alone. In kind it is toxicity, cell-based, Cricetulus griseus. Particulars: v3, 16 h, 10 µM, dose 10 µmol/L.

Series [7] in a line: Toxicity in human SW620 cell xenografted athymic nude CD1 mouse assessed as maximum body weight loss at 11.35 mg/kg, ip administered 5 times daily for 5 days relative to control. Type of series: organism-based, SW-620. Particulars: in vivo, 120 h, time 5 day. (Xenograft models place foreign cells or tissue in a host animal.)
Series [8] relates to SW-620. Put plainly: Antitumor activity against human SW620 cells xenografted in athymic nude CD1 mouse assessed as tumor growth delay at 11.35 mg/kg, ip administered 5 times daily for 5 days. In kind it is functional. The note with it: time 5 day.
The nature of series [9]: Cytotoxicity against Chinese hamster DNA-PK deficient V3 cells assessed as reduction in cell survival measured after 16 hrs by crystal violet staining based assay. Type of series: toxicity, Cricetulus griseus. Particulars: v3, 16 h. The procedure, abridged: (§1)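 V3 (DNA-PKcs-deficient CHO) and V3-YAC (human DNA-PKcs YAC, kept on G-418 500 μg/mL) cells were grown in RPMI/10% FBS. Exponential cells were exposed to agent in 0.5% DMSO for 16 h, then trypsinized and reseeded at 100–100,000 per dish in drug-free medium. Colonies were stained with crystal violet after 10–14 days and counted. Survival is relative to 0.5% DMSO controls.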

Series [10] in a line: Cytotoxicity against Chinese hamster DNA-PK proficient V3-YAC cells assessed as reduction in cell survival measured after 16 hrs by crystal violet staining based assay. In kind it is toxicity, Cricetulus griseus. The procedure, abridged:
as §1

A short description of series [11]: Selectivity ratio of LD90 for cytotoxicity against Chinese hamster DNA-PK proficient V3-YAC cells to LD90 for cytotoxicity against Chinese hamster DNA-PK deficient V3 cells. In kind it is toxicity, cell-based, Cricetulus griseus. The procedure, abridged:
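Clonogenic survival of V3 and V3-YAC Chinese hamster ovary cells, RPMI/10% FBS, V3-YAC kept under G-418 at 500 μg/mL. Colonies read 10–14 days later. LD90 is the dose or concentration killing 90%, and the LD90 ratio gives the fold change.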

The test system of series [12] is SW-620. Put plainly: Induction of DNA damage in human SW620 cells assessed as increase in formation of gamma-H2AX phosphorylation foci per cell at 1 umol/L preincubated for 1 hr followed by compound washout and measured after 30 mins by DAPI staining based immunofluorescence microscopic analysis. In kind it is functional. Particulars: dose 1 µmol/L. The procedure, abridged:
(§2)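 SW620 cells on coverslips at 50–70% confluence, preincubated 1 h ± 1 μmol/L agent, then 1 μmol/L etoposide for 1 h, washed three times, and kept ± agent for up to 24 h. Fixation in −20 °C methanol, then anti-γH2AX Ser139 antibody with FITC secondary and DAPI mounting. Foci counted in 30 nuclei from three areas per sample, in triplicate.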

Series [13] concerns SW-620. Put plainly: Induction of DNA damage in human SW620 cells assessed as loss of gamma-H2AX phosphorylation foci formation at 1 umol/L preincubated for 1 hr followed by compound washout and measured after 4 hrs by DAPI staining based immunofluorescence microscopic analysis relative to control. In kind it is functional. The note with it: dose 1 µmol/L, at 1 µM. The procedure, abridged:
as §2

The subject of series [14] is SW-620. As to the kind of experiment: Induction of DNA damage in human SW620 cells assessed as loss of gamma-H2AX phosphorylation foci formation at 1 umol/L preincubated for 1 hr followed by compound washout and measured after 16 hrs by DAPI staining based immunofluorescence microscopic analysis relative to control. Type of series: functional. The note with it: dose 1 µmol/L, at 1 µM. The procedure, abridged:
as §2

In series [15] the test system is SW-620. As to the kind of experiment: Cell cycle arrest in human SW620 cells assessed as increase in G2-M-phase cell population at 0.1 uM measured after 16 hrs by propidium iodide staining based flow cytometry relative to control. In kind it is functional.
The subject of series [16] is SW-620. As to the kind of experiment: Cell cycle arrest in human SW620 cells assessed as reduction in S-phase cell population at 0.1 uM measured after 16 hrs by propidium iodide staining based flow cytometry. In kind it is functional.
Series [17] deals with SW-620. Put plainly: Cell cycle arrest in human SW620 cells assessed as increase in G2-M-phase cell population at 10 nM measured after 16 hrs by propidium iodide staining based flow cytometry relative to control. Type of series: functional.
Series [18] has as its system SW-620. As to the kind of experiment: Cell cycle arrest in human SW620 cells assessed as reduction in S-phase cell population at 10 nM measured after 16 hrs by propidium iodide staining based flow cytometry. Type of series: functional. A general note: Flow cytometry measures light scatter and fluorescence of single cells or particles in a stream.

Active and inactive are the calls of the source. The calls are words filed in the database; no cut-off is given here.

T1 sequence (P78527 whole entry): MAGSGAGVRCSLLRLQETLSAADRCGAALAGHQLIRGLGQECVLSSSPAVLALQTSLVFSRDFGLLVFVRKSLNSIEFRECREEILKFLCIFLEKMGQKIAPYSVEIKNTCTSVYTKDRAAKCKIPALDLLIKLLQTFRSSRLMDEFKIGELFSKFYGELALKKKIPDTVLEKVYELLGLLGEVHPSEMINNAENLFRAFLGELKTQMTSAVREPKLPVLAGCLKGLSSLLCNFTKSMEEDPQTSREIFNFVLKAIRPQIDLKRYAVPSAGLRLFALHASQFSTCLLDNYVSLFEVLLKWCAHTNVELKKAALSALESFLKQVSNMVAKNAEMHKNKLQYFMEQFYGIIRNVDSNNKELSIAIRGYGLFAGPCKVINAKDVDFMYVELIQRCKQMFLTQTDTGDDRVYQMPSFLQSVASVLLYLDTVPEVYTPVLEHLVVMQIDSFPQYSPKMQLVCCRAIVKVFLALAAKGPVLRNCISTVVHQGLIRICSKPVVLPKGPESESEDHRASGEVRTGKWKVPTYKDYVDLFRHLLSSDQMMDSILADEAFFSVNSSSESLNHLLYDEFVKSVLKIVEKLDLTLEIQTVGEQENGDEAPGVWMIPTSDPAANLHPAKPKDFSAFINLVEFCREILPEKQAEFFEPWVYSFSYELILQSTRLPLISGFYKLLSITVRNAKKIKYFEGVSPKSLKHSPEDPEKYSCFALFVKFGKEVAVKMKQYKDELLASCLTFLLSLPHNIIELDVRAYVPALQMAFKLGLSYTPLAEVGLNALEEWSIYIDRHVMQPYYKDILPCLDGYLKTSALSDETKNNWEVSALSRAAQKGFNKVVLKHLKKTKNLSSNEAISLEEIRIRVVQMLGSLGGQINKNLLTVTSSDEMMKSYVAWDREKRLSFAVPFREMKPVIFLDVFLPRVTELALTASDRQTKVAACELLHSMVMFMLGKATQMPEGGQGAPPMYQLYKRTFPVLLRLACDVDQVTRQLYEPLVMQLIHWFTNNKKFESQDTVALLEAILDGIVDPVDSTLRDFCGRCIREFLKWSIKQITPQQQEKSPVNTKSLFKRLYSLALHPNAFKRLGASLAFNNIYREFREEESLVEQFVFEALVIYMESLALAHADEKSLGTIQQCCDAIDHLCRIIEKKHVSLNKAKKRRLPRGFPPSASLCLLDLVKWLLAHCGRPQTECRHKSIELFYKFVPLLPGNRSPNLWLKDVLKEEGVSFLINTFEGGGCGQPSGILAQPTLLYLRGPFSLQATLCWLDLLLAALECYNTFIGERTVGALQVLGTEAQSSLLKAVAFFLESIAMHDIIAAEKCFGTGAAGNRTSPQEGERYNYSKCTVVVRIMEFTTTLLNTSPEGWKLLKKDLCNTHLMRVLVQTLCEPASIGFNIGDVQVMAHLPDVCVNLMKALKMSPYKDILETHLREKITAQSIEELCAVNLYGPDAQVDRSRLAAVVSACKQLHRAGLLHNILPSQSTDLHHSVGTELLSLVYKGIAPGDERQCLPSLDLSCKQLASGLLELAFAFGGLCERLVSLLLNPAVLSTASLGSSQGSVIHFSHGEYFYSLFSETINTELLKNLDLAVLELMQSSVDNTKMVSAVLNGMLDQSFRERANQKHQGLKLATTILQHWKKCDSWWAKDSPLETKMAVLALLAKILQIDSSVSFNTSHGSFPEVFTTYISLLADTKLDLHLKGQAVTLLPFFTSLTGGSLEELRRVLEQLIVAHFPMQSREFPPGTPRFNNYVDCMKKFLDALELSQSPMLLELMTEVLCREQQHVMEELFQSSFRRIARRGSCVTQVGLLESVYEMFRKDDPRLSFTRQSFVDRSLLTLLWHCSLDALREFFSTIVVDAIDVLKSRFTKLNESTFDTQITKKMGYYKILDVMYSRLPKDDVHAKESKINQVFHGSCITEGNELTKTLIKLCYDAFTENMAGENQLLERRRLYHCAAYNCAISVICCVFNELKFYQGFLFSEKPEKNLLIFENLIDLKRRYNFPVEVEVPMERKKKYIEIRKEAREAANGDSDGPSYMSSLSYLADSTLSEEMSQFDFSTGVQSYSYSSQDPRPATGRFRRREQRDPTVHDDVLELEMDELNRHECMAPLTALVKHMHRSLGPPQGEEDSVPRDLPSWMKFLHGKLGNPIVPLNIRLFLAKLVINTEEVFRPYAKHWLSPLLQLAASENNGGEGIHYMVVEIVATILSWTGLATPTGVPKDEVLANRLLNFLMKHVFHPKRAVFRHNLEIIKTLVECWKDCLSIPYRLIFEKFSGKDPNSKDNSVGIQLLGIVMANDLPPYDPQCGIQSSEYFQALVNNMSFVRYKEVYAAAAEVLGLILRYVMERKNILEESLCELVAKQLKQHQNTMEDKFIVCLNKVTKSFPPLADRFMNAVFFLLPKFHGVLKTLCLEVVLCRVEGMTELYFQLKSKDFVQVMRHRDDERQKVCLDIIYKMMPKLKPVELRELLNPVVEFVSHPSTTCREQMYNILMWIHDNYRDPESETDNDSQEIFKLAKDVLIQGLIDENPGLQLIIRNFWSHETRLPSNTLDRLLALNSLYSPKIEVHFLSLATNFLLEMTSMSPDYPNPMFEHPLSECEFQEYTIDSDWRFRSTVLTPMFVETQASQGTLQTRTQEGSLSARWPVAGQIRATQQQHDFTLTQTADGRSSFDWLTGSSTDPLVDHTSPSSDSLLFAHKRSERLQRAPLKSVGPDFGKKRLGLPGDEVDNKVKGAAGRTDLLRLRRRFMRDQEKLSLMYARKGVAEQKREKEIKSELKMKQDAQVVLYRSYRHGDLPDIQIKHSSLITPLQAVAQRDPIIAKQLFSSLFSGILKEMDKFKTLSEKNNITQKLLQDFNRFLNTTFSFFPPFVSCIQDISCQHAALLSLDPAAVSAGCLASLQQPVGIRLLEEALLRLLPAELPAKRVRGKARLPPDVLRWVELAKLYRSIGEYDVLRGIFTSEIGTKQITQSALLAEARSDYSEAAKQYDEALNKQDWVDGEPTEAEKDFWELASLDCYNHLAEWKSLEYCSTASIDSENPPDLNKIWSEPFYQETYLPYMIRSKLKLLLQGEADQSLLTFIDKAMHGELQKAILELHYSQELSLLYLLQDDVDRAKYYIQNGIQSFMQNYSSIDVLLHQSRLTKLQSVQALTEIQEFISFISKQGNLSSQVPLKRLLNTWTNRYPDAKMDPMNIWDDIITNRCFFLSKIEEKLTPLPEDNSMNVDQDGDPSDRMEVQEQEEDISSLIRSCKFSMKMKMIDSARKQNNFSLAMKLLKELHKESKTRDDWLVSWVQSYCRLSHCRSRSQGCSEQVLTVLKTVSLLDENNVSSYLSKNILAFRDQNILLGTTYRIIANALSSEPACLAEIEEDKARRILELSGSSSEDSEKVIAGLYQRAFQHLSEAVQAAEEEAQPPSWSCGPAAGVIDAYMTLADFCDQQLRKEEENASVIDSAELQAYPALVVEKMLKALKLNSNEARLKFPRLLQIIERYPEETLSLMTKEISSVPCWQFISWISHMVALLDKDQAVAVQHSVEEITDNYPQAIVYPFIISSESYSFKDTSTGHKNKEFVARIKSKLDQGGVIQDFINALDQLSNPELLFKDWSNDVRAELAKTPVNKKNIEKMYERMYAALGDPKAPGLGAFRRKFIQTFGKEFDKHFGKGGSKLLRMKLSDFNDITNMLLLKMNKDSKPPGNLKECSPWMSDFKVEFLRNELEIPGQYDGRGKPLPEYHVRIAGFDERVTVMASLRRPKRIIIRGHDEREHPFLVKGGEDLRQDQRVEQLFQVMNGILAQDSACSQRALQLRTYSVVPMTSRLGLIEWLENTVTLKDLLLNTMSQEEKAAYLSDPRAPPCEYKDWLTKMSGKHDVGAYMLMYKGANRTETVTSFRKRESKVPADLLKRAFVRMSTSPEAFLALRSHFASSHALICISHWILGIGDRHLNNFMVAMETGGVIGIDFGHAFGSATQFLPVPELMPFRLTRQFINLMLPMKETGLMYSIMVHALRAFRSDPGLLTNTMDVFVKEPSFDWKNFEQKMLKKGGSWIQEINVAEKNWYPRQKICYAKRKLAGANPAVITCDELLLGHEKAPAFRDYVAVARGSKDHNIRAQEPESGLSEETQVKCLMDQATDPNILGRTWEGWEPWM

Turning to `O=c1cc(N2CCOCC2)oc2c(-c3ccccc3)cccc12`, in series [1], the Ratio is 1.9.

Take `CC(=O)c1ccc(N2CCOCC2)cc1O`: the fold change (FC) in series [2] stood at 4; in series [3] it was 15.

Turning to `O=c1cc(-c2cccc3c2Sc2ccccc2S3)oc(N2CCOCC2)c1` [KU-55933], the “fold change (FC)” value in series [4] was determined as 2; in series [5], 6; in [6] it was 6.

In the case of `COc1cc([C@@H]2c3cc4c(cc3[C@@H](O[C@@H]3O[C@@H]5CO[C@@H](C)O[C@H]5[C@H](O)[C@H]3O)[C@H]3COC(=O)[C@H]23)OCO4)cc(OC)c1OP(=O)(O)O` [ETOPOSIDE PHOSPHATE], in series [7], the Activity turned out to be 6%. The Time in the series with SW-620 [8] was 2.7 days.

Regarding `COc1cc([C@@H]2c3cc4c(cc3[C@@H](O[C@@H]3O[C@@H]5CO[C@@H](C)O[C@H]5[C@H](O)[C@H]3O)[C@H]3COC(=O)[C@H]23)OCO4)cc(OC)c1O` [ETOPOSIDE], the LD90 in series [9] stood at 0.6 µmol/L; in series [10], 1.8 µmol/L. For the same compound, the selectivity ratio in series [11] is 3. Moreover, the Activity is reported as 22 with SW-620 [12], 39% with SW-620 [13], 5.3% in the series with SW-620 [14] and 83% in the series with SW-620 [15]. For the same compound, the result in the series with SW-620 [16] was Active.

For `COc1cccc2c1C(=O)c1c(O)c3c(c(O)c1C2=O)C[C@@](O)(C(=O)CO)C[C@@H]3O[C@H]1C[C@H](N)[C@H](O)[C@H](C)O1` [DOXORUBICIN], the Activity in the series with SW-620 [17] amounted to 158%. Besides, in the series on SW-620 [18], the result was Active.

On to `COC[C@H]1OC(=O)c2coc3c2[C@@]1(C)C1=C(C3=O)[C@@H]2CCC(=O)[C@@]2(C)C[C@H]1OC(C)=O`, for which the Ratio in [1] was found to be 2.8.
